The source of these data is publication PMC11995438 (Bioorganic & medicinal chemistry, 2023).

In brackets after ≈: the same amount, converted by molar mass. Entries after “also recorded” stand apart in the source; their conditions may differ. *1 amine or outer side, *2 acyl side, *3 side chain or, on linkers, in order; H or OH if unused. Where a SMILES comes first, the peptide text is derived from it. [ ]: non-standard residue; d: D form. X1 = CN([C@H](C(=O)[*:2])[C@@H](O)C(N)=O)[*:1]; Pro(4S-Me) = C[C@@H]1CN[C@H](C(=O)O)C1; N(OH)Ala = C[C@H](NO)C(=O)O; Lac = C[C@H](O)C(=O)O; Dha = C=C(N)C(=O)O

For series [1], the target named is T1, CYP3A4 (Homo sapiens, UniProt P08684). The series can be described thus: in vitro. The conditions noted are these: microsomes.
Series [2] has as its target CYP2C9 (Homo sapiens, UniProt P11712). The series can be described thus: P450 inhibition in human hepatic microsomes, CYP2C9. The format is in vitro ADME. As to conditions: for Human P450 Inhibition 2C9 %Inh.: at 10 μM.
Series [3] concerns the target CYP2D6 (Homo sapiens, UniProt P10635). As to the kind of experiment: P450 inhibition in human hepatic microsomes, CYP2D6. The conditions noted are these: for Human P450 Inhibition 2D6 %Inh.: at 10 μM. The format is in vitro ADME.
The target of series [4] is T2, CYP1A2 (Homo sapiens, UniProt P05177).
T2 sequence (P05177 1-516): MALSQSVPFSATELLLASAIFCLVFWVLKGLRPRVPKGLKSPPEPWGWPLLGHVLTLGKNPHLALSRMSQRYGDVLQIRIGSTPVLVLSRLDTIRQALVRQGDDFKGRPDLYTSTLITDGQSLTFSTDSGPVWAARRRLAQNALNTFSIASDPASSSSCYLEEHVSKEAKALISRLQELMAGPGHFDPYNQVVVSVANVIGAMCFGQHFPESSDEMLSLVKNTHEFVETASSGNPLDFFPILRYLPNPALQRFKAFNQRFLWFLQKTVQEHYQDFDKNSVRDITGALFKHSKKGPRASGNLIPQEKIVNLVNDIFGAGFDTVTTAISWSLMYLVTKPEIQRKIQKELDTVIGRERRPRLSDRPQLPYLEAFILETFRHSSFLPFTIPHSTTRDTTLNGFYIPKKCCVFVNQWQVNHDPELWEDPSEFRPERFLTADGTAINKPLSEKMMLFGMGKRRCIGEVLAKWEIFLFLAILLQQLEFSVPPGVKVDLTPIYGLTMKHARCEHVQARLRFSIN
The series can be described thus: P450 inhibition in human hepatic microsomes, CYP1A2. The format is in vitro ADME. The conditions noted are these: for Human P450 Inhibition 1A2 %Inh.: at 10 μM.

Series [5] can be described thus: Hepatic microsomal stability, human. The format is in vitro ADME. As to conditions: liver microsomes, pH 7.4. Background: Liver microsomes are a subcellular fraction often used to study metabolism.
Series [6] in a line: Hepatic microsomal stability, mouse. As to conditions: liver microsomes, pH 7.4. Type of series: in vitro ADME.
A short description of series [7]: Plasma protein binding by equilibrium dialysis, human plasma. Type of series: in vitro ADME. As to conditions: for Plasma Protein Binding Human (%free): 2 μM, equilibrium dialysis 6 h, 37 °C. (Equilibrium dialysis compares concentrations on both sides of a semipermeable membrane.)
Series [8] can be described thus: PAMPA permeability. As to conditions: for Permeability-PAMPA Tested: 5 μM, pH 7.4, 5 hours; for Permeability-PAMPA Predicted level: predicted from PAMPA. Type of series: in vitro ADME.
A short description of series [9]: Plasma protein binding by equilibrium dialysis, mouse plasma. The format is in vitro ADME. The conditions noted are these: for Plasma Protein Binding Mouse (%free): 2 μM, equilibrium dialysis 6 h, 37 °C.
In series [10] the target is T1, CYP3A4. As to the kind of experiment: P450 inhibition in human hepatic microsomes, CYP3A4. The conditions noted are these: at 10 μM.
Series [11] concerns SK-OV-3 ovarian cancer cells. The series can be described thus: MTT viability assay, SK-OV-3. Type of series: cell-based. As to conditions: for IC50: read-out: IC50 SK-OV-3, 48 h.
Series [12] deals with HeLa cervical cancer cells. As to the kind of experiment: MTT viability assay, HeLa. Type of series: cell-based. The conditions noted are these: read-out: IC50 HeLa, 48 h. In a few lines:
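HeLa cells grown in DMEM with 10 % FBS at 37 °C, 5 % CO₂. Seeded at 5000 cells/well, attached overnight, then exposed to a concentration series of test compound or 0.5 % DMSO. MTT read-out 48 h after treatment. IC50 by non-linear regression; mean ± SD, n = 3.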
(In general: Tetrazolium assays rely on reduction of a dye to a coloured formazan, in cell work by metabolically active cells.)

A short description of series [13]: Kinetic solubility in pH 7.4 phosphate buffered saline. The format is physicochemical. The conditions noted are these: 1% DMSO, 24 hours, top concentration 100 μM.
Series [14] deals with T3, gatorbulin site of tubulin (Bos taurus, UniProt P81947+Q6B856). The series can be described thus: Binding constants by MTC displacement. Further details: species or system calf. The conditions noted are these: 10 μM tubulin plus 10 μM MTC, compound up to 100 μM.
Series [15] has as its target human MDR1/P-gp (Homo sapiens, UniProt P08183). The series can be described thus: MDCK-MDR1 permeability assay. As to conditions: dog, MDCK-MDR1, pH 7.4.
Series [16] addresses human efflux transporter MDR1/P-gp (MDCK cells) (Homo sapiens, UniProt P08183). As to the kind of experiment: MDCK-MDR1 permeability assay. The conditions noted are these: for Permeability-MDCK-PgP Substrate?: P-gp substrate classification.
In series [17] the target is T3, gatorbulin site of tubulin. As to conditions: cited from earlier work.
Series [18] has as its system β-tubulin. As to the kind of experiment: Immunoblot analysis of β-tubulin levels in SK-OV-3 cells. The format is cell-based. As to conditions: 16 h. In short, it runs like this:
(§1)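 SK-OV-3 cells seeded at 2 × 10⁵/well and attached 24 h. Medium replaced, then ±1 h preincubation with 10 µM MG-132 before test compound or 0.5 % DMSO for 16 h. Whole-cell lysates normalised by BCA, run on 4–12 % SDS-PAGE, blotted to PVDF and detected by chemiluminescence. Densitometry of a representative blot, normalised to GAPDH and to DMSO without MG-132.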

In series [19] the test system is α-tubulin. As to the kind of experiment: Immunoblot analysis of α-tubulin levels in SK-OV-3 cells. The format is cell-based. The conditions noted are these: 16 h. In short, it runs like this:
as §1

The test system of series [20] is SK-OV-3-MDR1-M6/6 cell line. The conditions noted are these: cited from earlier work.
Setting [21] is: human, liver microsomes, probe tolbutamide, hydroxylation to hydroxytolbutamide.
The mark [22] stands for this setting: human, liver microsomes, probe bufuralol, hydroxylation to 4'-hydroxybufuralol.

Usually inhibition stands for the percentage by which the read-out fell short of the control. Low values mean a weak effect, high ones a strong effect. For `Cc1nc2c([nH]1)c(=O)n(C)c(=O)n2Cc1ccco1` [Fur, furafylline], the inhibition at 40 µM was less than 10% in series [1]; less than 10% in [2] (setting [21]); less than 10% in series [3] (setting [22]); 82% in series [4] (human, microsomes).
A word on the half-life: it is the time needed for the level to fall by half in the phase considered. Higher therefore signals slow loss. Take `CCN(CC)CCNC(=O)c1c(C)[nH]c(/C=C2\C(=O)Nc3ccc(F)cc32)c1C` [Sun, sunitinib]: the figures for the half-life at 1 µM in series [5] and in series [6] were 34.5 min and 13.5 min, respectively.
Consider `CC(=O)N1CCN(c2ccc(OCC3COC(Cn4ccnc4)(c4ccc(Cl)cc4Cl)O3)cc2)CC1` (centres unmarked) [Ket, ketoconazole], for which the inhibition at 1 µM in series [2] (setting [21]) was determined as 39%; in series [4] (human, liver microsomes), 13%.
What is called IC50 is the midpoint of a concentration-inhibition curve. In the case of gatorbulin-2 [GB2], in [7], the “Plasma Protein Binding Human (%free)” value came to 60 %free. In addition, the “Permeability-PAMPA Tested” value in series [8] is 8.2 10^−6 cm/s. Moreover, the “Permeability-PAMPA Predicted level” value in series [8] is listed as “high”. In [2], the “Human P450 Inhibition 2C9 %Inh.” value was determined as 18 %Inh. Besides, the “Plasma Protein Binding Mouse (%free)” value in series [9] is recorded as 88 %free. The “Human P450 Inhibition 3A4 %Inh.” value in series [10] is less than 10 %Inh. Further, the IC50 in series [11] and in series [12] was more than 100 µM in each case. Besides, the “Human P450 Inhibition 2D6 %Inh.” value in [3] is listed as less than 10 %Inh. In addition, the “Human P450 Inhibition 1A2 %Inh.” value in [4] is less than 10 %Inh. The “Solubility Kinetic” value in series [13] was more than 100 µM. For the same molecule, the MTC displacement result in [14] was “no MTC displacement”.
The Papp A→B is the apparent permeability from the apical to the basolateral side of a cell layer. A high value points to fast passage. A word on the Papp B→A: it is how fast a substance crosses the layer from the basolateral side. In general, efflux ratio refers to a quotient of directional permeabilities that is used to spot active efflux. Regarding `CC(C)(C)NCC(O)COc1cccc2c1CC(O)C(O)C2` (centres unmarked) [Nad, nadolol], in series [15], the Papp A→B at 90 min, 2 µM stood at 19 nm/s; the Papp B→A at 90 min, 2 µM is 15 nm/s; the efflux ratio at 90 min, 2 µM was 0.8. For the same molecule, in series [16], the “Permeability-MDCK-PgP Substrate?” value was “poor or non-”.
For the molecule `C=C1NC(=O)[C@H](C)N(O)C(=O)[C@H]([C@@H](O)C(N)=O)N(C)C(=O)[C@H](C)OC(=O)[C@@H]2C[C@H](C)CN2C1=O` [GB1, Gatorbulin-1] (cyclo([Dha][Pro(4S-Me)][Lac][X1][N(OH)Ala])), in series [7], the “Plasma Protein Binding Human (%free)” value was found to be 76 %free. In [8], the “Permeability-PAMPA Tested” value was 4.5 10^−6 cm/s and the “Permeability-PAMPA Predicted level” value is “high”. Moreover, the “binding affinity reported previously” value in [17] was 1.01e+06 M⁻¹. In addition, in series [2], the “Human P450 Inhibition 2C9 %Inh.” value is listed as less than 10 %Inh. In addition, the “Plasma Protein Binding Mouse (%free)” value in series [9] worked out at 80 %free. The “depletion of β-tubulin” value in series [18] (3.2 μM) was 80%. In [18], the “preference for β-tubulin over α-tubulin depletion” value was ~ 3 fold. In addition, the “Human P450 Inhibition 3A4 %Inh.” value in [10] is reported as less than 10 %Inh. The “concentration at which active” value in [11] (SK-OV-3 and HeLa cells, 48 h) is “submicromolar”. The IC50 in series [11] was found to be 0.216 µM. In series [12], the IC50 stood at 0.59 µM. Moreover, in series [16] (2 μM, 90 minutes), the “Permeability-MDCK-PgP Mean Papp A to B” value was 1.8 10^−6 cm/s and the “Permeability-MDCK-PgP Mean Papp B to A” value was 1.6 10^−6 cm/s. In addition, the “Permeability-MDCK-PgP Substrate?” value in series [16] is “not a P-gp substrate or is a poor P-gp substrate; also recorded: poor or non-”. In series [3], the “Human P450 Inhibition 2D6 %Inh.” value amounted to 11 %Inh. Also, the “reduction of α-tubulin levels” value in series [19] (10 μM) was 80%. In addition, in series [19] (without MG132), the “effect on α- and β-tubulin levels” value is “induced a reduction of both α- and β-tubulin levels”. Besides, in [20], the “effectiveness in P-gp overexpressing cells versus parental line” value is “less effective”. In series [4], the “Human P450 Inhibition 1A2 %Inh.” value turned out to be 13 %Inh. The “Solubility Kinetic” value in [13] is more than 100 µM. In series [14] (listed as GB1 (1a)), the “Kb (binding affinity, MTC)” value is reported as 2.2 ± 0.7 × 10^6 M^−1.
Take `CNC(=C[N+](=O)[O-])NCCSCc1ccc(CN(C)C)o1` [Ran, ranitidine, reference compound]: the “Permeability-PAMPA Predicted level” value in series [8] was “low”.
For the molecule `Nc1ccc(S(=O)(=O)Nc2ccnn2-c2ccccc2)cc1` [Sul, sulfaphenazole, reference compound], the inhibition at 10 µM in series [3] (setting [22]) is less than 10%; in series [4] (human, liver microsomes), less than 10%.
In the case of `CC(=O)O[C@H]1C(=O)[C@@]2(C)[C@H]([C@H](OC(=O)c3ccccc3)[C@]3(O)C[C@H](OC(=O)[C@H](O)[C@@H](NC(=O)c4ccccc4)c4ccccc4)C(C)=C1C3(C)C)[C@]1(OC(C)=O)CO[C@@H]1C[C@@H]2O` [Pac, paclitaxel, reference compound], the “Solubility Kinetic” value in series [13] amounted to 1.3 µM (≈ 1.11 µg/mL).
In general, fraction unbound refers to the share of the substance not bound to proteins or other matrix. Higher therefore signals much free substance. Regarding `NC(=O)N1c2ccccc2C=Cc2ccccc21` [Car, carbamazepine, reference compound], the fraction unbound at 6 h, 2 µM is 0.25 in series [7] (human, plasma) and 0.36 in series [9] (mouse, plasma).
In the case of `COc1cc([C@@H]2c3cc4c(cc3[C@H](O)[C@H]3COC(=O)[C@H]23)OCO4)cc(OC)c1OC` [podophyllotoxin, reference compound], the “Kb (binding affinity, MTC)” value in series [14] stood at 1.5e+07 M⁻¹.
The term Papp denotes the rate of passage across a membrane or cell layer, normalised by area and donor concentration. Higher therefore signals fast passage. `CC(C)NCC(O)COc1cccc2ccccc12` (centres unmarked) [Pro, propranolol, reference compound] registered a Papp at 5 h, 5 µM in series [8] (PAMPA, pH 7.4) of 57 nm/s. Also, in series [8], the “Permeability-PAMPA Predicted level” value was “high”.
With `C=C[C@H]1C[N@@]2CC[C@H]1C[C@@H]2[C@@H](O)c1ccnc2ccc(OC)cc12` [Qui, quinidine], the inhibition at 10 µM in [2] (setting [21]) was less than 10%; in [4] (human, liver microsomes) it was less than 10%. Moreover, the Papp A→B at 90 min, 2 µM in series [15] amounted to 16 nm/s. The same molecule displayed a Papp B→A at 90 min, 2 µM in series [15] of 111 nm/s.
